In ChEMBL document CHEMBL1138226, “Biological mechanisms of action of novel C-10 non-acetal trioxane dimers in prostate cancer cell lines” (2006):
Activity calls are given as the source filed them. The calls are words filed in the database; no cut-off is given here.

Assays:
[1] = system: TRAMP-C1A; test: Growth inhibition of mouse C1A cells after 72 hrs by MTT assay; assay type: functional
In short: (§1)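 Seeded overnight at C1A 2500, C2H 1500 or LNCaP 10,000 cells/well, then exposed to a range of concentrations or ethanol vehicle for 72 h. MTT added for 4 h, cells solubilized in 20% SDS/0.02 N HCl, absorbance read at 570 nm. Concentration for 50% growth inhibition (GI50) calculated. Replicate wells ± SD; ≥3 independent experiments.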

[2] = system: TRAMP-C2H; test: Growth inhibition of mouse C2H cells after 72 hrs by MTT assay; assay type: functional; in short: as §1
[3] = system: LNCaP; test: Growth inhibition of human LNCaP cells after 72 hrs by MTT assay; assay type: functional; in short: as §1
[4] = system: TRAMP-C2H; test: Inhibition of DNA synthesis in mouse C2H cells at 50 nM after 72 hrs by BrdU incorporation assay; assay type: functional; set-up: scale not given: the % may be the effect or the level left
In short: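 Sub-confluent C2H cells given 50 nM or vehicle for 72 h, labelled with BrdU for 4 h, incorporation measured by colorimetric BrdU ELISA at 370 nm. Expressed as % of control ± SEM; ANOVA.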

[5] = system: LNCaP; test: Inhibition of DNA synthesis in human LNCaP cells at 50 nM after 72 hrs by BrdU incorporation assay; assay type: functional; set-up: scale not given: the % may be the effect or the level left
In short: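 LNCaP cells given 50 nM or vehicle for 72 h, pulsed 30 min with 100 μg/mL BrdU plus 1 μg/mL FdU. Cells fixed, DNA denatured with 2 N HCl, neutralized with borate pH 8.5, stained with anti-BrdU and Alexa 488 secondary plus PI, then read by flow cytometry. Normalized to control ± SEM; ANOVA.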

[6] = system: LNCaP; test: Decrease in CDK4 expression in LNCaP cells at 50 nM after 72 hrs by Western blot analysis; assay type: functional, Homo sapiens; set-up: scale not given: the % may be the effect or the level left
In short: (§2)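 Sub-confluent LNCaP cells given 50 nM or ethanol vehicle for 72 h. Lysed in Triton X-100/SDS buffer with protease and phosphatase inhibitors, run on SDS-PAGE, blotted to PVDF, probed overnight at 4 °C, detected by HRP chemiluminescence. Bands quantified by densitometry, normalized to actin and expressed relative to control.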

[7] = system: LNCaP; test: Increase in CDK6 expression in LNCaP cells at 50 nM after 72 hrs by Western blot analysis; assay type: functional, cell-based; conditions: Homo sapiens; in short: as §2
[8] = system: LNCaP; test: Inhibition of cyclin D1 expression in LNCaP cells at 50 nM after 72 hrs by Western blot analysis; assay type: functional, cell-based; conditions: Homo sapiens; in short: as §2
[9] = system: LNCaP; test: Inhibition of CDK2 expression in LNCaP cells at 50 nM after 72 hrs by Western blot analysis; assay type: functional, cell-based; conditions: Homo sapiens; in short: as §2
[10] = target: Cyclin-dependent kinase 2 (Homo sapiens) (UniProt P24941); test: Inhibition of CDK2 kinase activity assessed as decrease in histone H1 phosphorylation in LNCaP cells at 50 nM after 72 hrs by Western blot analysis; assay type: functional, cell-based
In short: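 LNCaP cells given 50 nM or vehicle for 72 h, lysed in NP40 buffer. Lysate (100 μg) immunoprecipitated overnight at 4 °C with cdk2 antibody on protein A/G beads. Beads incubated 30 min at 30 °C with 2 μg histone H1, 20 μM ATP and 5 μCi [γ-32P]ATP. Reaction resolved by SDS-PAGE and phospho-H1 detected by autoradiography, with cdk2 immunoblot alongside.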

[11] = system: LNCaP; test: Decrease in Cyclin E expression in LNCaP cells at 50 nM after 72 hrs by Western blot analysis; assay type: functional, cell-based; conditions: Homo sapiens; in short: as §2
[12] = system: LNCaP; test: Cell cycle arrest in LNCaP cells by accumulation at G1/S phase at 50 nM after 72 hrs by PI staining; assay type: functional, cell-based; conditions: Homo sapiens
In short: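 Sub-confluent LNCaP cells given vehicle (ethanol) or 50 nM for 72 h. Cells fixed in ice-cold 70% ethanol at 4 °C for ≥30 min, then stained with PI (10 μg/mL) plus RNase A (100 μg/mL) for 30 min in the dark. Phase distribution read by flow cytometry. Mean of three independent experiments ± SEM.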

[13] = system: LNCaP; test: Increase in p21 expression in LNCaP cells at 50 nM after 72 hrs relative to control by Western blot analysis; assay type: functional, Homo sapiens; in short: as §2
[14] = system: LNCaP; test: Increase in p27 expression in LNCaP cells at 50 nM after 72 hrs relative to control by Western blot analysis; assay type: functional, Homo sapiens; in short: as §2
[15] = system: LNCaP; test: Increase in p53 expression in LNCaP cells at 50 nM after 72 hrs relative to control by Western blot analysis; assay type: functional, cell-based; conditions: Homo sapiens; in short: as §2
[16] = system: LNCaP; test: Induction of early apoptosis in LNCaP cells at 50 nM after 72 hrs relative to control by V-PE/7-AAD staining; assay type: functional, Homo sapiens
In short: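 Sub-confluent LNCaP cells given 50 nM or vehicle for 72 h, trypsinized, washed in cold PBS, stained with annexin V-PE and 7-AAD for 15 min in the dark, analysed by flow cytometry. Early apoptosis = annexin V-positive only. Reported as fold over control ± SEM; ANOVA.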

[17] = system: LNCaP; test: Increase in bax expression in LNCaP cells at 50 nM after 72 hrs by Western blot analysis; assay type: functional, cell-based; conditions: Homo sapiens; in short: as §2
[18] = system: LNCaP; test: Decrease in Bcl2 expression in LNCaP cells at 50 nM after 72 hrs by Western blot analysis; assay type: functional, cell-based; conditions: Homo sapiens; in short: as §2
[19] = system: LNCaP; test: Growth inhibition of human LNCaP cells at 100 nM after 72 hrs by MTT assay; assay type: functional; in short: as §1
[20] = system: LNCaP; test: Cell cycle arrest in LNCaP cells by accumulation at G2/M phase at 50 nM after 72 hrs by PI staining; assay type: functional, cell-based; conditions: Homo sapiens
In short: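 Sub-confluent LNCaP (RPMI, 10% FBS, 37 °C, 5% CO2) exposed to 50 nM or ethanol vehicle (≤0.002%) for 72 h; harvested, fixed in ice-cold 70% ethanol ≥30 min at 4 °C; ~10^6 cells stained with PI (10 μg/mL) plus RNase A (100 μg/mL) 30 min in dark; FACS; % cells in G0/G1, S, G2/M, mean of three independent experiments ± SEM.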

[21] = system: LNCaP; test: Induction of late apoptosis in LNCaP cells at 50 nM after 72 hrs relative to control by V-PE/7-AAD staining; assay type: functional, cell-based; conditions: Homo sapiens
In short: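 Sub-confluent LNCaP treated 72 h with 50 nM or ethanol vehicle; trypsinized, washed twice in ice-cold PBS, stained with annexin V-PE and 7-AAD 15 min in dark, analysed by FACS; late stage scored as annexin V plus 7-AAD positive; mean fold increase ± SEM normalized to control (=1.0), ANOVA.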

| Compound | GI50 [1] [nM] | GI50 [2] [nM] | GI50 [3] [nM] | Activity [6] [%] | Activity [7] | Activity [8] | Activity [9] | Activity [10] | Activity [11] | Activity [12] | Activity [13] | Activity [14] | Activity [15] | Activity [16] | Activity [17] | Activity [18] | inhibition at 0.1 µM [19] [%] | also measured |
| --- | --- | --- | --- | --- | --- | --- | --- | --- | --- | --- | --- | --- | --- | --- | --- | --- | --- | --- |
| C[C@H]1[C@@H](CC(CNc2ccccc2)C[C@H]2O[C@@H]3O[C@@]4(C)CC[C@H]5[C@H](C)CC[C@@H]([C@H]2C)[C@@]35OO4)O[C@@H]2O[C@@]3(C)CC[C@H]4[C@H](C)CC[C@@H]1[C@@]24OO3 (stereo not given in full) | 18 | 17 | 17.9 | 10 | Active | Active | Active | Active | Active | Active | 9 | 6.5 | inactive | 4 | Active | Active | 97 | Activity [4]: >90%; Activity [5]: >90% |
| CCOP(=O)(OCC)OCC(C[C@H]1O[C@@H]2O[C@@]3(C)CC[C@H]4[C@H](C)CC[C@@H]([C@H]1C)[C@@]24OO3)C[C@H]1O[C@@H]2O[C@@]3(C)CC[C@H]4[C@H](C)CC[C@@H]([C@H]1C)[C@@]24OO3 (stereo not given in full) | 42.2 | 39.4 | 36.3 | 10 | – | Active | Active | Active | Active | Active | 9 | 6.5 | inactive | 4 | Active | – | – | – |
| COc1cccc2c1C(=O)c1c(O)c3c(c(O)c1C2=O)C[C@@](O)(C(=O)CO)C[C@@H]3O[C@H]1C[C@H](N)[C@H](O)[C@H](C)O1 [DOXORUBICIN] | 20.4 | 15.8 | 45.3 | – | – | – | – | – | – | – | – | – | – | – | – | – | 69 | Activity [20]: Active; Activity [21]: Active |
| C[C@H]1[C@@H](CC(COP(=O)(Oc2ccccc2)Oc2ccccc2)C[C@H]2O[C@@H]3O[C@@]4(C)CC[C@H]5[C@H](C)CC[C@@H]([C@H]2C)[C@@]35OO4)O[C@@H]2O[C@@]3(C)CC[C@H]4[C@H](C)CC[C@@H]1[C@@]24OO3 (stereo not given in full) | 31.9 | 44.8 | 34.4 | 10 | Active | Active | Active | Active | Active | Active | 9 | 6.5 | inactive | 4 | Active | Active | – | – |
